The record followed here is ChEMBL document CHEMBL1140872, “Discovery of a potent and selective inhibitor for human carbonyl reductase 1 from propionate scanning applied to the macrolide zearalenone” (Bioorg Med Chem, 2009).

As a reminder, the Tm is the temperature at the midpoint of the melting transition.

Assay [1] concerns the target Serine/threonine-protein kinase pim-1 (Homo sapiens) (UniProt P11309). Nature of the assay: Binding affinity to human recombinant PIM1 expressed in Escherichia coli assessed as thermal shift by differential scanning fluorimetry. The gist of the method: (§1)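 Thermal-shift (DSF) binding assay with purified recombinant catalytic domains or proteins carrying an N- or C-terminal His6 tag or GST fusion. Purity was >95% by SDS/PAGE and identity was confirmed by MS. Protein was at 2 µM final in 10 mM HEPES pH 7.5 and 150 mM NaCl. Tm shift is reported, with 2 °C as the threshold for binding.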

Assay [2] deals with T1, Cyclin-G-associated kinase (Homo sapiens) (UniProt O14976).
T1 sequence (whole entry): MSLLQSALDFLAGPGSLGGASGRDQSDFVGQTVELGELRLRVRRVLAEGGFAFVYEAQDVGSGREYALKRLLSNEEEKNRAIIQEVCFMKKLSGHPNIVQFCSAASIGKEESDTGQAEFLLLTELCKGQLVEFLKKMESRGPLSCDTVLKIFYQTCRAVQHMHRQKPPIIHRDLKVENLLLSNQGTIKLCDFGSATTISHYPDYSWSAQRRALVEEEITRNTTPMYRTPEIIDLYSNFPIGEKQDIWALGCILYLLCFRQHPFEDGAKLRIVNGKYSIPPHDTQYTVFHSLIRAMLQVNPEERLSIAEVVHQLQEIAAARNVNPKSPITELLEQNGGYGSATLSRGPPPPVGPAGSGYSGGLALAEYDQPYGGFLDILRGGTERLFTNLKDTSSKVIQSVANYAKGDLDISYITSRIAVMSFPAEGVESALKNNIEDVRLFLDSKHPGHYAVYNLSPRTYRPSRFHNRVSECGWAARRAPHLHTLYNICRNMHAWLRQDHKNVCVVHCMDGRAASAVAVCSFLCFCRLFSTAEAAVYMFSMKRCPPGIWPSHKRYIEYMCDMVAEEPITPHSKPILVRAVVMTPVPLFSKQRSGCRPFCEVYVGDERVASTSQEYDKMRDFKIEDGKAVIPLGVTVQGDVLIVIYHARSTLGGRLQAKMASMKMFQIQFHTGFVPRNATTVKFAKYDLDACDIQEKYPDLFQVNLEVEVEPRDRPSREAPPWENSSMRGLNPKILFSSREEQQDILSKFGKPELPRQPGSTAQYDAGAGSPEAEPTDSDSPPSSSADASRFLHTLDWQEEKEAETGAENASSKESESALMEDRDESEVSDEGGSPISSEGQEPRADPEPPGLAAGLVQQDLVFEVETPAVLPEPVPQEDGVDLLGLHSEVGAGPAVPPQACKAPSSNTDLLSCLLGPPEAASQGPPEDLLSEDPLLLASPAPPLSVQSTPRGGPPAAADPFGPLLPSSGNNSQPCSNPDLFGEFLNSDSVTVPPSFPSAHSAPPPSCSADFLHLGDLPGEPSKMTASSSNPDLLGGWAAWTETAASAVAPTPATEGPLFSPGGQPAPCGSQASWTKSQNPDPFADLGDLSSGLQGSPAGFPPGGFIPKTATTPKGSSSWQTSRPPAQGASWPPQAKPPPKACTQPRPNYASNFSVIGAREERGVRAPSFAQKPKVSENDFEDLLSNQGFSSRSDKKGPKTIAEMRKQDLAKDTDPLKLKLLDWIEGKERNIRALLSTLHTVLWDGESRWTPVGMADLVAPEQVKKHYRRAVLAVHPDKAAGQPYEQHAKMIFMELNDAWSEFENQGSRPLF
Nature of the assay: Binding affinity to human recombinant GAK expressed in Escherichia coli assessed as thermal shift by differential scanning fluorimetry. The gist of the method:
as §1
In general terms: In DSF a fluorescence change marks the thermal transition of the protein.

Assay [3] concerns the target Mitogen-activated protein kinase 11 (Homo sapiens) (UniProt Q15759). The assay can be described thus: Binding affinity to human recombinant MAPK11 expressed in Escherichia coli assessed as thermal shift by differential scanning fluorimetry. The gist of the method:
as §1

The species named for a further assay is Homo sapiens. The assay can be described thus: Binding affinity to human recombinant DYRK1 expressed in Escherichia coli assessed as thermal shift by differential scanning fluorimetry. Summed up:
as §1

Assay [4] deals with STE20-like serine/threonine-protein kinase (Homo sapiens) (UniProt Q9H2G2). The assay can be described thus: Binding affinity to human recombinant SLK expressed in Escherichia coli assessed as thermal shift by differential scanning fluorimetry. Summed up:
as §1

The target of assay [5] is Serine/threonine-protein kinase 10 (Homo sapiens) (UniProt O94804). The assay can be described thus: Binding affinity to human recombinant LOK expressed in Escherichia coli assessed as thermal shift by differential scanning fluorimetry. The gist of the method:
as §1

Assay [6] deals with T2, Dual specificity mitogen-activated protein kinase kinase 6 (Homo sapiens) (UniProt P52564).
T2 sequence (whole entry): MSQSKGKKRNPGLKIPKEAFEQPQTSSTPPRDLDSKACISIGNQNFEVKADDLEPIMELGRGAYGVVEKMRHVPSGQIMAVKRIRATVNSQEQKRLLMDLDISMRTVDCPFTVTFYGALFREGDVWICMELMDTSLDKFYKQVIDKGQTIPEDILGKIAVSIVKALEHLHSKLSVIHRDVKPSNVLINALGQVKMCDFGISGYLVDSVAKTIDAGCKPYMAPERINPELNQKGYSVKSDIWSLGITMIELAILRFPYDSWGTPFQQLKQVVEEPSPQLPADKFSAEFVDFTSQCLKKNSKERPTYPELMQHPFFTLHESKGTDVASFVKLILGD
Nature of the assay: Binding affinity to human recombinant MAP2K6 expressed in Escherichia coli assessed as thermal shift by differential scanning fluorimetry. Summed up: as §1

The target of assay [7] is Casein kinase I isoform gamma-1 (Homo sapiens) (UniProt Q9HCP0). The assay can be described thus: Binding affinity to human recombinant CSNK1G1 expressed in Escherichia coli assessed as thermal shift by differential scanning fluorimetry. Summed up: as §1
Assay [8] deals with Serine/threonine-protein kinase PAK 6 (Homo sapiens) (UniProt Q9NQU5). The assay can be described thus: Binding affinity to human recombinant PAK6 expressed in Escherichia coli assessed as thermal shift by differential scanning fluorimetry. Summed up:
as §1

Assay [9] deals with T3, Carbonyl reductase [NADPH] 3 (Homo sapiens) (UniProt O75828).
T3 sequence (whole entry): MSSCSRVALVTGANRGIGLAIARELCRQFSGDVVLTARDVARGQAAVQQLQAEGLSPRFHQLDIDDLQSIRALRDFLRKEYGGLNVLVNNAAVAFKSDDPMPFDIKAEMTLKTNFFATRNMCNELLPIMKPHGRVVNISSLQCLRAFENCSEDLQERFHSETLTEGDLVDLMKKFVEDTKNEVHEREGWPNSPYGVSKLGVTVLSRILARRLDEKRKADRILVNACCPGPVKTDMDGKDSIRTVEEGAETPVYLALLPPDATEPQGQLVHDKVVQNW
Nature of the assay: Binding affinity to human recombinant carbonyl reductase 3 expressed in Escherichia coli assessed as thermal shift by differential scanning fluorimetry in absence of cofactor. The gist of the method:
as §1

The structures appear in SMILES notation.

Sequence of Serine/threonine-protein kinase pim-1 (Homo sapiens) (P11309 whole entry, looked up, the tested form may be a part): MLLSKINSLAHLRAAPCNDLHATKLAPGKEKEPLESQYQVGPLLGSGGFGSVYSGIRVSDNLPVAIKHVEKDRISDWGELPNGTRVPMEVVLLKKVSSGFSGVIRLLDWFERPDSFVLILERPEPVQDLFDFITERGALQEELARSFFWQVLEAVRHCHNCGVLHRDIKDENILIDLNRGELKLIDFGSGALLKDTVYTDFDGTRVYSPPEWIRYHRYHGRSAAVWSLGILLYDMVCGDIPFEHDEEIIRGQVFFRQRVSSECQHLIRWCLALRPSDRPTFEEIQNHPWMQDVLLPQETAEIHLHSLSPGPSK
Sequence of Casein kinase I isoform gamma-1 (Homo sapiens) (Q9HCP0 whole entry, looked up, canonical isoform): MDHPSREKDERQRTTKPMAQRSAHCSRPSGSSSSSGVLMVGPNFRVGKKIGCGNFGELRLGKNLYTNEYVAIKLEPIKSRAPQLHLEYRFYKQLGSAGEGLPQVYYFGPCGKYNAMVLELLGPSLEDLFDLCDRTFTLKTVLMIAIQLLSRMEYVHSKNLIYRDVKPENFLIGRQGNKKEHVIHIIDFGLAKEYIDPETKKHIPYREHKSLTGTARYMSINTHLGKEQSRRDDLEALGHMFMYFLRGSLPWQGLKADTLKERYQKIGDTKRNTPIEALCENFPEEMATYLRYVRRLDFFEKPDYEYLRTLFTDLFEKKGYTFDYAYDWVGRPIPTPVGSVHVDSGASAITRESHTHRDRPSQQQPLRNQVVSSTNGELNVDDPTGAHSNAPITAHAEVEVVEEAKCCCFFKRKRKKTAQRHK
Sequence of Mitogen-activated protein kinase 11 (Homo sapiens) (Q15759 whole entry): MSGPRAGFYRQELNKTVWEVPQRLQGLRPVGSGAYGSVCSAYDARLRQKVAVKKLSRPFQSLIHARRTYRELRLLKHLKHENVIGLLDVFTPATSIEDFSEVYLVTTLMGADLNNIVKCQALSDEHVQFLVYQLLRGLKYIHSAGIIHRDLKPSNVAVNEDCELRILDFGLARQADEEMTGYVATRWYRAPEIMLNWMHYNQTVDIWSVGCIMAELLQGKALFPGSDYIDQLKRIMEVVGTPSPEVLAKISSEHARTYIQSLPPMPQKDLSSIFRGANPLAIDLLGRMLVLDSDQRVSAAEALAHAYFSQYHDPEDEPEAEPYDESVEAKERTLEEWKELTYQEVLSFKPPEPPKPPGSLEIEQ
Sequence of Serine/threonine-protein kinase 10 (Homo sapiens) (O94804 whole entry, looked up): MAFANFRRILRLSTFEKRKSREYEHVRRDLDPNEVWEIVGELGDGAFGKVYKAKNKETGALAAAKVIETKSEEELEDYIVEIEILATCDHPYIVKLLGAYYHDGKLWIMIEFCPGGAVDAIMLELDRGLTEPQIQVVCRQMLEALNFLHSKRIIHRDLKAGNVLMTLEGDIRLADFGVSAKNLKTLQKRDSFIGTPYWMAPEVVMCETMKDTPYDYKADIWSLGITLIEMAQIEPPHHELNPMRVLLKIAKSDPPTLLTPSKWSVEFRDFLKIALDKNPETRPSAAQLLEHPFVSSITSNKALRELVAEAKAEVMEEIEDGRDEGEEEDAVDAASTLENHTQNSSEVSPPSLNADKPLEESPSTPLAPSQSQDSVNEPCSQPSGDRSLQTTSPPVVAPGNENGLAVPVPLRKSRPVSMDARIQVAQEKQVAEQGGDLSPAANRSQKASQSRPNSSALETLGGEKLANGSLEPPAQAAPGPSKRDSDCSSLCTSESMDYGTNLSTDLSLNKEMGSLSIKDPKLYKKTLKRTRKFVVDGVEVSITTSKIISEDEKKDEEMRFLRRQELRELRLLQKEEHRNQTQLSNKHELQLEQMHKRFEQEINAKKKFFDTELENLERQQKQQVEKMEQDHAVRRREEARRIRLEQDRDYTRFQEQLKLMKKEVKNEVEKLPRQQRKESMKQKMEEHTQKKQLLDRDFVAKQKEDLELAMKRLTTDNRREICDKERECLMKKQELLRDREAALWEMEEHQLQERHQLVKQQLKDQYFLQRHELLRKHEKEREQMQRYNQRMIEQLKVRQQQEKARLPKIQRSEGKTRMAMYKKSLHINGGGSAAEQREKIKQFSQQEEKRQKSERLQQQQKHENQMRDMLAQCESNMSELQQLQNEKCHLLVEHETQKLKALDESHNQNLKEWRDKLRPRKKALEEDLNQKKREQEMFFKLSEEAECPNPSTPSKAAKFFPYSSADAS
Sequence of Serine/threonine-protein kinase PAK 6 (Homo sapiens) (Q9NQU5 whole entry, looked up): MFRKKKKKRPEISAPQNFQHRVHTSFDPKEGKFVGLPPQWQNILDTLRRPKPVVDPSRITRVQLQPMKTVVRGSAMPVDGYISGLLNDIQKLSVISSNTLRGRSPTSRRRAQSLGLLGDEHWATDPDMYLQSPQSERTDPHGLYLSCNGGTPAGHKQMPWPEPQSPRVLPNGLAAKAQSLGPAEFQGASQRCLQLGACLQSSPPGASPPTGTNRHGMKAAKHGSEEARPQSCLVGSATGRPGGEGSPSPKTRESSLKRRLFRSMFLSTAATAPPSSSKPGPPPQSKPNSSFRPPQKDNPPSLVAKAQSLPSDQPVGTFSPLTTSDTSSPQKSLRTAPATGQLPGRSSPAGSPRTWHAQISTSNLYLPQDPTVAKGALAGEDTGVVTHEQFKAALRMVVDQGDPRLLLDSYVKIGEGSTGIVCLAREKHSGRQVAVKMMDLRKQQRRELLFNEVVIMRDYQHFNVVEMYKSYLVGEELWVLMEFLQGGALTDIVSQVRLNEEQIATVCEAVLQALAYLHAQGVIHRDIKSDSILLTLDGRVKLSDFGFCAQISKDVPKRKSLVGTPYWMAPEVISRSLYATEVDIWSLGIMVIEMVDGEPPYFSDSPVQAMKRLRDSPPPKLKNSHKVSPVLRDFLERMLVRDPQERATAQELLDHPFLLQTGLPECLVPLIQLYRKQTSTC
Sequence of STE20-like serine/threonine-protein kinase (Homo sapiens) (Q9H2G2 whole entry, looked up): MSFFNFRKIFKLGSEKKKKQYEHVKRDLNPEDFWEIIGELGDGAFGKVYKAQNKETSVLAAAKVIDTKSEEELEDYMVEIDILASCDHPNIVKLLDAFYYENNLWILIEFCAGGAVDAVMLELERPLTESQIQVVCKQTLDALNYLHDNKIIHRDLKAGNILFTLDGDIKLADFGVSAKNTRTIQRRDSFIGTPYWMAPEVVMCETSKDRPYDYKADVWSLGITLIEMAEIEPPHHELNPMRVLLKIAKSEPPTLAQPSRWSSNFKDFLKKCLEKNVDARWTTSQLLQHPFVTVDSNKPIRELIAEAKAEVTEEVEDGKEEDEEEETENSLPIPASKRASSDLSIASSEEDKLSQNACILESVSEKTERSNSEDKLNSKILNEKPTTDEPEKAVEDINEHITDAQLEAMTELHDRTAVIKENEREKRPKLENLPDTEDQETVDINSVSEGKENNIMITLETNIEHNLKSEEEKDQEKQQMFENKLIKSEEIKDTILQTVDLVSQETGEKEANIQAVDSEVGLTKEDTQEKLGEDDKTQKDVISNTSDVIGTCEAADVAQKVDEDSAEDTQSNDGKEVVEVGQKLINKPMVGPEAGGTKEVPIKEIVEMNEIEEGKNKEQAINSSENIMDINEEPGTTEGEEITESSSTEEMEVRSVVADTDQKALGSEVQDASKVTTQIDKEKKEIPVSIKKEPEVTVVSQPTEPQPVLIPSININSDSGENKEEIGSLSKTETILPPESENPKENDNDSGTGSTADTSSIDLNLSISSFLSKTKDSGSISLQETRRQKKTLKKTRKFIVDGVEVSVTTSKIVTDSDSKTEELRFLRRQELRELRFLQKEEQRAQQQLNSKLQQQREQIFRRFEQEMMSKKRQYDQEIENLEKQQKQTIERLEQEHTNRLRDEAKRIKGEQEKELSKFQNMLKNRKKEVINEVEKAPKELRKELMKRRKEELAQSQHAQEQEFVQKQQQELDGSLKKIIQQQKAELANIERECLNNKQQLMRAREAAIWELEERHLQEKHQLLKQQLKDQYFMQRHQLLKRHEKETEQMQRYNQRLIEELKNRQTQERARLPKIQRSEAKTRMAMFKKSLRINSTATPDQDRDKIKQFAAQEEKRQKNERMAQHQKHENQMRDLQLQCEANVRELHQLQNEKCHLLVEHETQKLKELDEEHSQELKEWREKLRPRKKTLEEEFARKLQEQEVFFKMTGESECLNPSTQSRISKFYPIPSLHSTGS

For the molecule `C[C@H]1CCCC(=O)CCC/C=C/c2cc(O)cc(O)c2C(=O)O1`, the Tm in assay [1] was 3 °C; in [2], 2.4 °C; in [3] it was < 2 °C; in the assay listed under Homo sapiens, < 2 °C; in assay [4], 4.4 °C; in assay [5], 4.6 °C. Besides, the Tm in assay [6], in assay [7], in assay [8] and in assay [9] was < 2 °C throughout.

On to `COc1cc(O)c2c(c1)/C=C/CC[C@H](C)C(=O)CCC[C@H](C)OC2=O`, for which the Tm in [1] is < 2 °C; in assay [2], < 2 °C; in assay [3] it was < 2 °C; in the assay listed under Homo sapiens, < 2 °C; in [4], 2.5 °C; in assay [5] it was < 2 °C. The Tm in assay [6], in [7], in [8] and in [9] was < 2 °C each time.

With `COc1cc2c(c(OC)c1)C(=O)O[C@@H](C)CCCC(=O)[C@@H](C)CC/C=C/2`, the Tm (in [1]; in assay [2]; in assay [3]; in the assay listed under Homo sapiens; in assay [4]; in assay [5]) was < 2 °C each time. Besides, the midpoint of thermal melting (Tm) in [6], in assay [7], in assay [8] and in assay [9] was < 2 °C throughout.

For the molecule `COc1cc2c(c(OC)c1)C(=O)O[C@@H](C)CCC[C@@H](O)[C@@H](C)CC/C=C/2`, the Tm (in assay [1]; in assay [2]; in [3]; in the assay filed under Homo sapiens; in assay [4]; in assay [5]) was < 2 °C in each case. The Tm in [6], in assay [7], in assay [8] and in assay [9] was < 2 °C in each case.

Take `C[C@@H]1C[C@H]2O[C@@H]2/C=C\C=C\C(=O)Cc2c(Cl)c(O)cc(O)c2C(=O)O1` [RADICICOL]: the Tm (in assay [1]; in [2]; in [3]; in the assay listed under Homo sapiens; in assay [4]; in assay [5]) was < 2 °C each time. Besides, the Tm in assay [6], in [7], in assay [8] and in assay [9] was < 2 °C each time.

`COC1=C2C[C@@H](C)C[C@H](OC)[C@H](O)[C@@H](C)/C=C(\C)[C@H](OC(N)=O)[C@@H](OC)/C=C\C=C(/C)C(=O)NC(=CC1=O)C2=O`: the Tm (in assay [1]; in assay [2]; in [3]; in the assay listed under Homo sapiens; in assay [4]; in assay [5]) was < 2 °C throughout. The Tm in assay [6], in assay [7], in [8] and in [9] was < 2 °C throughout.

As to `C[C@H]1CCCC(=O)[C@@H](C)CC/C=C/c2cc(O)cc(O)c2C(=O)O1`, the midpoint of thermal melting (Tm) in assay [1] is 2.2 °C; in [2], 2.9 °C; in assay [3] it was < 2 °C; in the assay listed under Homo sapiens it was < 2 °C; in assay [4], 3.5 °C; in assay [5] it was < 2 °C. Further, the midpoint of thermal melting (Tm) in [6], in assay [7], in [8] and in assay [9] was < 2 °C throughout.
